Here are results for eleven molecules from ChEMBL document CHEMBL3870305, “Synthesis, biological evaluation and molecular modeling studies of imidazo[1,2-a]pyridines derivatives as protein kinase inhibitors” (Eur J Med Chem, 2016).

A word on the inhibition: it is the relative decrease from the control value, in per cent. The term IC50 denotes the concentration that gives 50% inhibition.

Calls of active or inactive are those of the source. No cut-off for these calls is given here. Where only a bound is given, the exact number is not on record here.

Experiment [1] has as its target CDK9/cyclin T1 (Homo sapiens) (UniProt O60563+P50750). The experiment in a line: Inhibition of full length recombinant human CDK9/CyclinT expressed in baculovirus infected Sf9 insect cells at 10 uM using YSPTSPSYSPTSPSYSPTSPSKKKK as substrate in presence of gamma[33P]ATP.
Experiment [2] concerns the target Cyclin-dependent kinase 1/cyclin B1 (Homo sapiens) (UniProt P06493+P14635). The experiment in a line: Inhibition of full length recombinant human CDK1/CyclinB1 expressed in baculovirus infected Sf9 insect cells at 10 uM using histone H1 as substrate in presence of gamma[33P]ATP. In outline: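 Buffer G (40 mM Tris pH 7.5, 20 mM MgCl2, 0.1 mg/ml BSA) with 0.8 µg/µl histone H1 and 15 µM [γ-33P]ATP. Compound tested at 10 µM; activity as % of the no-inhibitor control; n = 2, mean ± range.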

Experiment [3] has as its target CDK2/Cyclin A2 (Homo sapiens) (UniProt P24941+P20248). The experiment in a line: Inhibition of full length human CDK2/CyclinA at 10 uM using histone H1 as substrate in presence of gamma[33P]ATP. Type of experiment: protein-complex assay.
In experiment [4] the target is Cyclin-dependent kinase 5/CDK5 activator 1 (Homo sapiens) (UniProt Q00535+Q15078). The experiment in a line: Inhibition of full length recombinant human CDK5/p25 expressed in bacteria at 10 uM using histone H1 as substrate in presence of gamma[33P]ATP. In outline: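 Buffer B (25 mM MOPS pH 7, β-glycerophosphate, p-nitrophenyl-phosphate, EGTA, 15 mM MgCl2, DTT, orthovanadate) with 0.8 µg/µl histone H1 and 15 µM [γ-33P]ATP. Compound tested at 10 µM; activity as % of the no-inhibitor control; n = 2, mean ± range.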
Cyclin-dependent kinase 5/CDK5 activator 1 (Homo sapiens), sequence (Q00535 whole entry): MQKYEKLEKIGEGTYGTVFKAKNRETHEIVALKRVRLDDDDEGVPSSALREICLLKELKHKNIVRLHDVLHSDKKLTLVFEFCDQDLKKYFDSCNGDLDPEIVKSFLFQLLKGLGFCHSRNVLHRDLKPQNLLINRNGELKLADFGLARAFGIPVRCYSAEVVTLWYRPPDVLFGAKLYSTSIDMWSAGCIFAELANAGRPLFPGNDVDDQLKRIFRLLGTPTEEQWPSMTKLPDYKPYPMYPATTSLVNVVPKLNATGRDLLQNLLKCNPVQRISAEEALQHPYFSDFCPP
Cyclin-dependent kinase 5/CDK5 activator 1 (Homo sapiens), sequence (Q15078 99-307 partner limits assumed): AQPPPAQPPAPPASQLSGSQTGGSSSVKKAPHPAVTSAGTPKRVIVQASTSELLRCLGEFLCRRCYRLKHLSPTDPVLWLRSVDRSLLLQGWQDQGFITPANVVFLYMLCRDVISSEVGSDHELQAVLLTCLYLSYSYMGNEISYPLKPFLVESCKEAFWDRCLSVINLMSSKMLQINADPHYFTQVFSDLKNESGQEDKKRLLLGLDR

In experiment [5] the target is CLK1 (Mus musculus). The experiment in a line: Inhibition of CLK1 (unknown origin).
Experiment [6] concerns the target Glycogen synthase kinase-3 alpha/beta (Sus scrofa). The experiment in a line: Inhibition of GSK-3 alpha/beta (unknown origin).
Experiment [7] addresses DYRK1A (Rattus norvegicus). The experiment in a line: Inhibition of DYRK1A (unknown origin).
In experiment [8] the test system is CLK1 (Mus musculus). The experiment in a line: Inhibition of CLK1 (unknown origin) at 10 uM in presence of gamma[33P]ATP relative to control.
Experiment [9] concerns DYRK1A (Rattus norvegicus). The experiment in a line: Inhibition of DYRK1A (unknown origin) at 10 uM in presence of gamma[33P]ATP relative to control.
In experiment [10] the target is Casein kinase I delta/epsilon (Sus scrofa). The experiment in a line: Inhibition of CK1 delta/epsilon (unknown origin).
Experiment [11] concerns the target Dual specificity protein kinase CLK1 (Mus musculus) (UniProt P22518). The experiment in a line: Competitive inhibition of full length recombinant mouse CLK1 expressed in bacteria using GRSRSRSRSRSR peptide as substrate in presence of varying levels of ATP by double-reciprocal method.

Cyclin-dependent kinase 1/cyclin B1 (Homo sapiens), sequence (P06493 whole entry, looked up): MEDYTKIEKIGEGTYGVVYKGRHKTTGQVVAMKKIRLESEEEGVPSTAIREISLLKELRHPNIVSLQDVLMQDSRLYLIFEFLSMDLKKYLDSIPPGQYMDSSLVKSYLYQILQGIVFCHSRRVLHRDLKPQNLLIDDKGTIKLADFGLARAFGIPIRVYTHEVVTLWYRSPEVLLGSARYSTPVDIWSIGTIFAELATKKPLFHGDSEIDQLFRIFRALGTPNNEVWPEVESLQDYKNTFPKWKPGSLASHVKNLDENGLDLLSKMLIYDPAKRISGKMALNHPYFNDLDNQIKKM
Cyclin-dependent kinase 1/cyclin B1 (Homo sapiens), sequence (P14635 whole entry, looked up): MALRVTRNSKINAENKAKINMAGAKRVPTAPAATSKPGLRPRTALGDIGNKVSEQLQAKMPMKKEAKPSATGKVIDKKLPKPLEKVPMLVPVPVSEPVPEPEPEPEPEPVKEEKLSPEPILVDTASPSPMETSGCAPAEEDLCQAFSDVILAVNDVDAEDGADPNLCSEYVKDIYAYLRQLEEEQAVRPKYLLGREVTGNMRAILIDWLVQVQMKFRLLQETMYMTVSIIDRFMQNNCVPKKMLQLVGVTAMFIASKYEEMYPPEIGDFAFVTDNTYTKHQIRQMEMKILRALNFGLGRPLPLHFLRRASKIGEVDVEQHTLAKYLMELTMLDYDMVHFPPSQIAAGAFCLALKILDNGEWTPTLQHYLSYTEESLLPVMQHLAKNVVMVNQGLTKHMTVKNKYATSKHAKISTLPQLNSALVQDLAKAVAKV
Dual specificity protein kinase CLK1 (Mus musculus), sequence (P22518 whole entry, looked up): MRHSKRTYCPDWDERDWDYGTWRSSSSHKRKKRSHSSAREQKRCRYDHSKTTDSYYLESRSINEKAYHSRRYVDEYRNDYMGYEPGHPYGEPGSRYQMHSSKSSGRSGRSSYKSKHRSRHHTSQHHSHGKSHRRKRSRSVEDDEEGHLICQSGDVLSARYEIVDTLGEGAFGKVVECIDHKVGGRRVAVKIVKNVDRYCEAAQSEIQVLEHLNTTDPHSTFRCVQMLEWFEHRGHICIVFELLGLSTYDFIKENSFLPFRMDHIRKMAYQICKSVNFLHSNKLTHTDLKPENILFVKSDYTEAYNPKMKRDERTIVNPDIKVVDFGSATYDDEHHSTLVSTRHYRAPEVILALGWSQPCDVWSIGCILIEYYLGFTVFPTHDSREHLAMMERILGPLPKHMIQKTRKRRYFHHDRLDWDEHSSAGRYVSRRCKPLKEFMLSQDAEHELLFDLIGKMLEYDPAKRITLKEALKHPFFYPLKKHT

For `NC(=O)c1cc(-c2cn3cc(O)ccc3n2)ccc1O`, the inhibition entry in experiment [1], in [2], in [3] and in [4] was “Active” throughout.
Consider `NC(=O)c1cc(-c2cn3ccccc3n2)ccc1O`, for which the IC50 against CLK1 (Mus musculus) [5] was 1 µM; in experiment [6] it was over 10 µM; in experiment [7] it was 4 µM; in experiment [10], over 10 µM. The inhibition (with CLK1 (Mus musculus) [8]; in experiment [9]) was over 50% each time.
`NC(=O)c1cc(-c2cn3cc(F)ccc3n2)ccc1O`: the IC50 against CLK1 (Mus musculus) [5] was 1.4 µM; in experiment [6], over 10 µM; in experiment [7] it was 4.7 µM; in experiment [10] it was over 10 µM. Also, the inhibition (in the experiment on CLK1 (Mus musculus) [8]; in [9]) was over 50% in each case.
Consider `NC(=O)c1cc(-c2cn3cc(-c4ccc([N+](=O)[O-])cc4)ccc3n2)ccc1O`, for which the IC50 (against CLK1 (Mus musculus) [5]; in experiment [6]; in [7]; in experiment [10]) was over 10 µM in each case.
For the molecule `NC(=O)c1cc(-c2cn3cc(N)ccc3n2)ccc1O`, the IC50 (at CLK1 (Mus musculus) [5]; in [6]; in experiment [7]; in experiment [10]) was over 10 µM each time.
With `NC(=O)c1cc(-c2cn3cc(Cl)ccc3n2)ccc1O`, the inhibition result in experiment [1], in experiment [2], in [3] and in [4] was “Active” in each case.
As for `NC(=O)c1cc(-c2cn3cc(Br)ccc3n2)ccc1O`, the IC50 at CLK1 (Mus musculus) [5] was 0.7 µM; in experiment [6], over 10 µM; in [7], 2.6 µM; in experiment [10], over 10 µM. Also, the inhibition entry in experiment [1], in [2], in [3], in experiment [11] and in experiment [4] was “Active” throughout. Moreover, the inhibition (with CLK1 (Mus musculus) [8]; in [9]) was over 50% throughout.
As for `COc1cc(-c2cn3cc(Cl)ccc3n2)cc(OC)c1OC`, the IC50 (against CLK1 (Mus musculus) [5]; in experiment [6]; in experiment [7]; in [10]) was over 10 µM each time.
For `Oc1ccc(-c2cn3cc(Cl)ccc3n2)cc1`, the IC50 (on CLK1 (Mus musculus) [5]; in experiment [6]; in experiment [7]; in [10]) was over 10 µM each time.
For the molecule `COc1cc(OC)cc(-c2cn3cc(Cl)ccc3n2)c1`, the IC50 (against CLK1 (Mus musculus) [5]; in experiment [6]; in [7]; in experiment [10]) was over 10 µM throughout.
Regarding `COc1cccc(-c2cn3cc(Cl)ccc3n2)c1`, the IC50 (on CLK1 (Mus musculus) [5]; in experiment [6]; in experiment [7]; in experiment [10]) was over 10 µM throughout.
